Blank lines part the entries; values can stand above or below the molecule they belong to. The source made the active and inactive calls. No cut-off for these calls is given here.
Tests used:
[1] = biological target: T1, Carbonic anhydrase 9 (Homo sapiens, UniProt Q16790); assay: Binding affinity to human recombinant CA9 catalytic domain assessed as dissociation rate constant after 30 secs by surface plasmon resonance assay
Procedure, shortened: (§1)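 SPR kinetics at 25 °C on amine-coupled isozyme surfaces, with immobilization protein level and acetate coupling pH set per isozyme. Running buffer PBST, pH 7.4, with 2 % DMSO.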

[2] = biological target: T1, Carbonic anhydrase 9; assay: Binding affinity to human recombinant CA9 catalytic domain assessed as dissociation rate constant at pH 6 by surface plasmon resonance assay
Procedure, shortened: (§2)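 pH-dependence SPR on CA IX or CA XII catalytic domain surfaces, using a denatured-protein reference. Buffers were 50 mM sodium phosphate, 150 mM NaCl, 0.05 % Tween-20 and 2 % DMSO at pH 6.0, 7.0 or 8.0. Ligands ran as 2-fold series (62.5–2000 or 31.3–1000 nM) with 60 s injection and 90–360 s dissociation. Triplicates used a new surface each time. KD = kd/ka from the kinetic fit.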

[3] = biological target: T1, Carbonic anhydrase 9; assay: Binding affinity to human recombinant CA9 catalytic domain assessed as association rate constant at pH 8 by surface plasmon resonance assay; procedure, shortened: as §2
[4] = biological target: T1, Carbonic anhydrase 9; assay: Binding affinity to human recombinant CA9 catalytic domain assessed as dissociation constant calculated from kinetic parameters at pH 6 by surface plasmon resonance assay; procedure, shortened: as §2
[5] = biological target: T1, Carbonic anhydrase 9; assay: Binding affinity to human recombinant CA9 catalytic domain assessed as dissociation constant calculated from saturation signal at pH 7 by surface plasmon resonance assay
Procedure, shortened: (§3)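 CA IX catalytic domain SPR in 50 mM sodium phosphate, 150 mM NaCl at pH 6.0, 7.0 or 8.0, run as triplicates on fresh surfaces. KD was fitted by steady-state approximation, R = Rmax[L]/([L]+KD), using the saturation signal averaged from three points in the last 10 s of a 60 s injection.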

[6] = biological target: T1, Carbonic anhydrase 9; assay: Binding affinity to human recombinant CA9 catalytic domain assessed as dissociation rate constant at pH 8 by surface plasmon resonance assay; procedure, shortened: as §2
[7] = biological target: T1, Carbonic anhydrase 9; assay: Binding affinity to human recombinant CA9 catalytic domain assessed as dissociation constant calculated from kinetic parameters at pH 8 by surface plasmon resonance assay; procedure, shortened: as §2
[8] = biological target: T1, Carbonic anhydrase 9; assay: Binding affinity to human recombinant CA9 catalytic domain assessed as association rate constant at pH 7 by surface plasmon resonance assay; procedure, shortened: as §2
[9] = biological target: T1, Carbonic anhydrase 9; assay: Binding affinity to human recombinant CA9 catalytic domain assessed as dissociation constant calculated from saturation signal at pH 6 by surface plasmon resonance assay; procedure, shortened: as §3
[10] = biological target: T1, Carbonic anhydrase 9; assay: Binding affinity to human recombinant CA9 catalytic domain assessed as dissociation constant calculated from kinetic parameters at pH 7 by surface plasmon resonance assay; procedure, shortened: as §2
[11] = biological target: T1, Carbonic anhydrase 9; assay: Binding affinity to human recombinant CA9 catalytic domain assessed as association rate constant after 30 secs by surface plasmon resonance assay
Procedure, shortened: (§4)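 SPR kinetics at 25 °C on amine-coupled isozyme surfaces, with immobilization protein level and acetate coupling pH set per isozyme. Running buffer PBST, pH 7.4, with 2 % DMSO. Ligands run as 2-fold series from 15.6 to 2000 nM at 30 or 90 µL/min, with 30 s association and 180 s dissociation.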

[12] = biological target: T1, Carbonic anhydrase 9; assay: Binding affinity to human recombinant CA9 catalytic domain assessed as dissociation rate constant at pH 7 by surface plasmon resonance assay; procedure, shortened: as §2
[13] = biological target: T1, Carbonic anhydrase 9; assay: Binding affinity to human recombinant CA9 catalytic domain by fluorescence-based thermal shift assay
[14] = biological target: T2, Carbonic anhydrase 1 (Homo sapiens, UniProt P00915); assay: Binding affinity to human recombinant CA1 expressed in Escherichia coli assessed as association rate constant after 30 secs by surface plasmon resonance assay
Procedure, shortened: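 Full-length enzyme amine-coupled to a carboxymethyl-dextran chip (75 µg/mL in 10 mM sodium acetate pH 5, about 6000 RU). SPR at 25 °C in PBST pH 7.4 with 2% DMSO. Ligands injected as 2-fold series, 15.6–2000 nM, at 30 or 90 µL/min. Association 30 s, dissociation 180 s. Regeneration with 200 µM sulphanilamide. ka from non-linear fit to a one-step binding model with mass transport.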
Target sequence in this assay (P00915 2-261 limits assumed): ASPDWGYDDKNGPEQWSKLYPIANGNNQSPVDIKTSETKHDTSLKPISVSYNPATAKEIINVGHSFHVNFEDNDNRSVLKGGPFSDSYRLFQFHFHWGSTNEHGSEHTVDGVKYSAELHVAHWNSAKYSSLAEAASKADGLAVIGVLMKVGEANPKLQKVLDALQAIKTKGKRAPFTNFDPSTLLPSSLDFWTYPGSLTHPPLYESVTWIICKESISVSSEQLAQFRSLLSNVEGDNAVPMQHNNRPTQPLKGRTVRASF

[15] = biological target: T1, Carbonic anhydrase 9; assay: Binding affinity to human recombinant CA9 catalytic domain assessed as association rate constant at pH 6 by surface plasmon resonance assay; procedure, shortened: as §2
[16] = biological target: T1, Carbonic anhydrase 9; assay: Binding affinity to human recombinant CA9 catalytic domain assessed as dissociation constant calculated from saturation signal at pH 8 by surface plasmon resonance assay; procedure, shortened: as §3
[17] = biological target: T1, Carbonic anhydrase 9; assay: Binding affinity to human recombinant CA9 catalytic domain after 30 secs by surface plasmon resonance assay; procedure, shortened: as §1
[18] = biological target: T3, Carbonic anhydrase 7 (Homo sapiens, UniProt P43166); assay: Binding affinity to human recombinant CA7 after 30 secs by surface plasmon resonance assay
T3 sequence (P43166 whole entry): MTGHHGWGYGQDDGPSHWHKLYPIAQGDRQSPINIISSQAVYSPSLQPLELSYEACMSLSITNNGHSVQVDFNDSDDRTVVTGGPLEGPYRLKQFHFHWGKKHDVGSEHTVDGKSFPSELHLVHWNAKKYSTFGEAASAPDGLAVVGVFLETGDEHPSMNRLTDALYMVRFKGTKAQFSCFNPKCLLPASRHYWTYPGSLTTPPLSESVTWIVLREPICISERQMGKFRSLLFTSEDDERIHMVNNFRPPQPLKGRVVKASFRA

[19] = biological target: T3, Carbonic anhydrase 7; assay: Binding affinity to human recombinant CA7 assessed as dissociation rate constant after 30 secs by surface plasmon resonance assay
[20] = biological target: T4, Carbonic anhydrase 12 (Homo sapiens, UniProt O43570); assay: Binding affinity to human recombinant CA12 catalytic domain assessed as dissociation constant calculated from saturation signal at pH 7 by surface plasmon resonance assay
T4 sequence (O43570 whole entry, the tested form may be a part): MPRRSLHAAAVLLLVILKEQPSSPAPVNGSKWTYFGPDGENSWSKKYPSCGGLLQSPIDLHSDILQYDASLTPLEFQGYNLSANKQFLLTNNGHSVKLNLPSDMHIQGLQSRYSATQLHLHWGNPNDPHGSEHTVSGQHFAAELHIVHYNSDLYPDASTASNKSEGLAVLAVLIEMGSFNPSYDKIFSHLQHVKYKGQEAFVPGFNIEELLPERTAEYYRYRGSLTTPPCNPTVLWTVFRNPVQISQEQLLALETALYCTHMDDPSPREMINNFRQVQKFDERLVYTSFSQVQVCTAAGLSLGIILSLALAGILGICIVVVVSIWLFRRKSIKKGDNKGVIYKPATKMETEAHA

[21] = biological target: T3, Carbonic anhydrase 7; assay: Binding affinity to human recombinant CA7 by fluorescence-based thermal shift assay
[22] = biological target: T5, Carbonic anhydrase 13 (Homo sapiens, UniProt Q8N1Q1); assay: Binding affinity to human recombinant CA13 by fluorescence-based thermal shift assay
Target sequence in this assay (Q8N1Q1 whole entry, the tested form may be a part): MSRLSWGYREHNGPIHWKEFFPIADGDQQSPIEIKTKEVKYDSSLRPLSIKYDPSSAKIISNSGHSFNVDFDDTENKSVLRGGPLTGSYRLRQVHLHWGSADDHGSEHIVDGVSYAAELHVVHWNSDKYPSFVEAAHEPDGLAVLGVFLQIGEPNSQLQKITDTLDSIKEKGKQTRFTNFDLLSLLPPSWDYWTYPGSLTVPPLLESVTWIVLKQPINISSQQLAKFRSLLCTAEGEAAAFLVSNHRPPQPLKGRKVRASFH

[23] = biological target: T4, Carbonic anhydrase 12; assay: Binding affinity to human recombinant CA12 catalytic domain by fluorescence-based thermal shift assay
[24] = biological target: T6, Carbonic anhydrase 2 (Homo sapiens, UniProt P00918); assay: Binding affinity to human recombinant CA2 expressed in Escherichia coli by fluorescence-based thermal shift assay
[25] = biological target: T5, Carbonic anhydrase 13; assay: Slow rate dissociation at human recombinant CA13 after 30 sec by surface plasmon resonance assay; procedure, shortened: as §4
Target sequence in this assay (Q8N1Q1 whole entry, looked up, the tested form may be a part): as the sequence (Q8N1Q1 whole entry, the tested form may be a part) above

[26] = biological target: T4, Carbonic anhydrase 12; assay: Binding affinity to human recombinant CA12 catalytic domain after 30 secs by surface plasmon resonance assay
[27] = biological target: T2, Carbonic anhydrase 1; assay: Binding affinity to human recombinant CA1 expressed in Escherichia coli by fluorescence-based thermal shift assay
Target sequence in this assay (P00915 whole entry): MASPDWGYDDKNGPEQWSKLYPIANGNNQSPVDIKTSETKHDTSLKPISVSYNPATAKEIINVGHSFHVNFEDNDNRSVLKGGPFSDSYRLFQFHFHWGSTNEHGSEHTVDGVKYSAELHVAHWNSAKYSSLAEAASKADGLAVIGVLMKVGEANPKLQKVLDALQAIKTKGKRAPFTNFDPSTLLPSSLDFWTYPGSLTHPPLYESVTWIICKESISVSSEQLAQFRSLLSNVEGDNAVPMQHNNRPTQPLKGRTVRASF

[28] = biological target: T4, Carbonic anhydrase 12; assay: Binding affinity to human recombinant CA12 catalytic domain assessed as dissociation constant calculated from saturation signal at pH 8 by surface plasmon resonance assay
[29] = biological target: T4, Carbonic anhydrase 12; assay: Binding affinity to human recombinant CA12 catalytic domain assessed as dissociation constant calculated from saturation signal at pH 6 by surface plasmon resonance assay
[30] = biological target: T3, Carbonic anhydrase 7; assay: Slow rate dissociation at human recombinant CA7 after 30 sec by surface plasmon resonance assay; procedure, shortened: as §4
[31] = biological target: T4, Carbonic anhydrase 12; assay: Binding affinity to human recombinant CA12 catalytic domain assessed as dissociation rate constant after 30 secs by surface plasmon resonance assay
[32] = biological target: T3, Carbonic anhydrase 7; assay: Reversible binding affinity to human recombinant CA7
[33] = biological target: T6, Carbonic anhydrase 2; assay: Binding affinity to human recombinant CA2 expressed in Escherichia coli after 30 secs by surface plasmon resonance assay
[34] = biological target: T2, Carbonic anhydrase 1; assay: Binding affinity to human recombinant CA1 expressed in Escherichia coli assessed as dissociation rate constant after 30 secs by surface plasmon resonance assay; procedure, shortened: as §1
Target sequence in this assay (P00915 whole entry): as above

[35] = biological target: T2, Carbonic anhydrase 1; assay: Binding affinity to human recombinant CA1 expressed in Escherichia coli after 30 secs by surface plasmon resonance assay; procedure, shortened: as §1
Target sequence in this assay (P00915 whole entry): as above

[36] = biological target: T6, Carbonic anhydrase 2; assay: Binding affinity to human recombinant CA2 expressed in Escherichia coli assessed as dissociation rate constant after 30 secs by surface plasmon resonance assay
[37] = biological target: T5, Carbonic anhydrase 13; assay: Binding affinity to human recombinant CA13 after 30 secs by surface plasmon resonance assay
Target sequence in this assay (Q8N1Q1 whole entry, the tested form may be a part): as the sequence (Q8N1Q1 whole entry, the tested form may be a part) above

[38] = biological target: T5, Carbonic anhydrase 13; assay: Binding affinity to human recombinant CA13 assessed as dissociation rate constant after 30 secs by surface plasmon resonance assay
Target sequence in this assay (Q8N1Q1 whole entry, the tested form may be a part): as above

[39] = biological target: T4, Carbonic anhydrase 12; assay: Slow rate dissociation at human recombinant CA12 catalytic domain after 30 sec by surface plasmon resonance assay; procedure, shortened: as §4
[40] = biological target: T1, Carbonic anhydrase 9; assay: Slow rate dissociation at human recombinant CA9 catalytic domain after 30 sec by surface plasmon resonance assay; procedure, shortened: as §4

Compound: CCCSc1c(F)c(F)c(S(N)(=O)=O)c(NC2CCCCCCC2)c1F
Kd [18]: 510 nM
koff (dissociation rate constant) [19]: 1 ×10⁻² /s
Kd [20]: 840 nM
Dissociation rate constant (koff) [2]: 7.9 ×10⁻³ /s
Kd [21]: 74 nM
K [3]: 3.3 ×10⁵ /M/s
Kd [22]: 33 nM
Kd [23]: 100 nM
Kd [4]: 140 nM
Kd [24]: 450 nM
Dissociation rate constant (koff) [6]: 6.2 ×10⁻³ /s
Kd [7]: 19 nM
Activity [25]: Active
K [8]: 1.6 ×10⁵ /M/s
Kd [26]: 400 nM
Kd [10]: 46 nM
Kd [27]: 9100 nM
K [11]: 2.9 ×10⁵ /M/s
Kd [28]: 390 nM
Dissociation rate constant (koff) [12]: 7.2 ×10⁻³ /s
Kd [13]: 0.17 nM
K [15]: 5.8 ×10⁴ /M/s
Kd [29]: 2600 nM
Kd [17]: 27 nM

Compound: COc1ccc(CNc2c(F)c(F)c(F)c(F)c2S(N)(=O)=O)cc1
Kd [33]: 66 nM
Kd [18]: 4800 nM
koff (dissociation rate constant) [19]: 1.4 ×10⁻¹ /s
koff (dissociation rate constant) [1]: 2.6 ×10⁻¹ /s
Kd [21]: 250 nM
Kd [22]: 50 nM
Kd [23]: 330 nM
Kd [24]: 77 nM
Kd [34]: 6.6 ×10⁻³ /s
Kd [35]: 61 nM
Kd [27]: 25 nM
K [11]: 1.8 ×10⁶ /M/s
Kd [37]: 210 nM
Kd [13]: 22 nM
K [14]: 1.1 ×10⁵ /M/s
Dissociation rate constant (koff) [36]: 2.6 ×10⁻² /s
koff [38]: 2.2 ×10⁻² /s
Kd [17]: 150 nM

Compound: CCCS(=O)(=O)c1c(F)c(F)c(S(N)(=O)=O)c(F)c1NC1CCCCCCC1
Kd [33]: 100 nM
Kd [18]: 40 nM
koff (dissociation rate constant) [19]: 2 ×10⁻³ /s
Activity [39]: Active
Kd [21]: 3.2 nM
Kd [22]: 2.2 nM
Kd [23]: 1.1 nM
Activity [40]: Active
Kd [24]: 20 nM
Kd [27]: 330 nM
Kd [37]: 15 nM
Kd [13]: 0.0067 nM

Second part, the molecule after the results:

koff (dissociation rate constant) [1]: 2.6 ×10⁻¹ /s
Dissociation rate constant (koff) [2]: 4.3 ×10⁻¹ /s
K [3]: 1.7 ×10⁶ /M/s
Kd [4]: 1100 nM
Kd [5]: 260 nM
Dissociation rate constant (koff) [6]: 1.8 ×10⁻¹ /s
Kd [7]: 100 nM
K [8]: 1.8 ×10⁶ /M/s
Kd [9]: 940 nM
Kd [10]: 160 nM
K [11]: 1.8 ×10⁶ /M/s
Dissociation rate constant (koff) [12]: 3 ×10⁻¹ /s
Kd [13]: 110 nM
K [14]: 3.1 ×10⁵ /M/s
K [15]: 4.4 ×10⁵ /M/s
Kd [16]: 190 nM
Kd [17]: 150 nM
Compound: NS(=O)(=O)c1ccc(C(=O)CSc2ncccn2)cc1Cl

Activity [30]: Active
Kd [21]: 0.077 nM
Kd [22]: 1.5 nM
Dissociation rate constant (koff) [31]: 1.1 ×10⁻² /s
Kd [23]: 17 nM
Kd [24]: 0.59 nM
Activity [25]: Active
Activity [32]: inactive
Kd [26]: 59 nM
Kd [27]: 220 nM
K [11]: 7 ×10⁵ /M/s
Kd [13]: 0.2 nM
Kd [17]: 9.2 nM
Compound: CC(C)(C)Nc1c(F)c(S(N)(=O)=O)c(F)c(F)c1S(=O)(=O)CCc1ccccc1

Kd [33]: 6.4 nM
Kd [18]: 45 nM
koff (dissociation rate constant) [19]: 1.3 ×10⁻² /s
koff (dissociation rate constant) [1]: 1 ×10⁻¹ /s
Kd [21]: 3.1 nM
Kd [22]: 0.42 nM
Dissociation rate constant (koff) [31]: 1.4 ×10⁻¹ /s
Kd [23]: 100 nM
Kd [24]: 2.4 nM
Activity [25]: Active
Activity [32]: inactive
Kd [34]: 1 ×10⁻² /s
Kd [35]: 25 nM
Kd [26]: 95 nM
Kd [27]: 25 nM
K [11]: 6.5 ×10⁶ /M/s
Kd [13]: 2 nM
K [14]: 3.9 ×10⁵ /M/s
Dissociation rate constant (koff) [36]: 8.2 ×10⁻³ /s
Kd [17]: 16 nM
Compound: CNc1c(F)c(S(N)(=O)=O)c(F)c(F)c1S(=O)(=O)CCc1ccccc1

— ChEMBL document CHEMBL3797037, “Kinetically Selective Inhibitors of Human Carbonic Anhydrase Isozymes I, II, VII, IX, XII, and XIII” (J Med Chem, 2016)
